{"source": "ChEMBL document CHEMBL4321808", "about": "“Heteroaryl Phosphonates as Noncovalent Inhibitors of Both Serine- and Metallocarbapenemases” (J Med Chem, 2019)", "key": {"[1]": {"experiment": "Inhibition of N-terminal 6x-His-tagged VIM-2 (unknown origin) expressed in Escherichia coli Rosetta 2 (DE3) assessed as reduction in nitrocefin hydrolysis by spectrophotometry", "set-up": "species or system Bacteria", "procedure,_shortened": "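Metallo-enzyme assay in 50 mM HEPES pH 7.2 with 50 µM zinc sulfate, 0.01% Triton X-100 and 20 µg/mL BSA, 37 °C. NDM-1 was construct 1 with the His/SUMO tag cleaved, at 2 nM; VIM-2 had its His tag TEV-cleaved, at 0.5 nM. Nitrocefin hydrolysis read at 486 nm; IC50 from sigmoidal fit, Ki by Cheng-Prusoff; mostly duplicate.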"}, "Enterobacter cloacae": {"system": "Enterobacter cloacae", "experiment": "Inhibition of NDM-1 in Enterobacter cloacae 5981 assessed as potentiation of ceftazidime-induced antimicrobial activity by measuring ceftazidime MIC incubated for 18 to 20 hrs by CLSI based method", "procedure,_shortened": "(§1)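 CLSI broth microdilution in MHBII. Avibactam fixed at 4 µg/mL with ceftazidime at 64–0.006 µg/mL. Inoculum about 5×10^5 CFU per well, incubated at 35 °C for 18–20 h. Ceftazidime MIC read as absence of visible growth.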"}, "[2]": {"molecular_target": "Metallo-beta-lactamase type 2 (Klebsiella pneumoniae) (UniProt C7C422)", "sequence (C7C422 whole entry)": "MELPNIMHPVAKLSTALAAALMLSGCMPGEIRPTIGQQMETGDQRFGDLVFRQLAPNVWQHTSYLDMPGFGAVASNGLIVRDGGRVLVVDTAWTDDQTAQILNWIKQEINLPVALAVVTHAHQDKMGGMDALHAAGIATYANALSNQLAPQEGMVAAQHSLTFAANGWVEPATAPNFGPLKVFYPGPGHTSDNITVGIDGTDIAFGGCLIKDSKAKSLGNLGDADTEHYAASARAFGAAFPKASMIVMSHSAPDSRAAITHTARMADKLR", "experiment": "Inhibition of NDM-1 in Klebsiella pneumoniae 5979 assessed as potentiation of ceftazidime-induced antimicrobial activity by measuring ceftazidime MIC incubated for 18 to 20 hrs by CLSI based method", "procedure,_shortened": "as §1"}, "Escherichia coli": {"system": "Escherichia coli", "experiment": "Inhibition of NDM-1 in Escherichia coli 5980 assessed as potentiation of ceftazidime-induced antimicrobial activity by measuring ceftazidime MIC incubated for 18 to 20 hrs by CLSI based method", "procedure,_shortened": "as §1"}, "Klebsiella pneumoniae [3]": {"system": "Klebsiella pneumoniae", "experiment": "Inhibition of KPC2 in Klebsiella pneumoniae 4683 assessed as potentiation of ceftazidime-induced antimicrobial activity by measuring ceftazidime MIC incubated for 18 to 20 hrs by CLSI based method", "procedure,_shortened": "as §1"}, "[4]": {"molecular_target": "Beta-lactamase VIM-2 (Pseudomonas aeruginosa) (UniProt Q9K2N0)", "experiment": "Inhibition of VIM-2 in Pseudomonas aeruginosa 4698 assessed as potentiation of ceftazidime-induced antimicrobial activity by measuring ceftazidime MIC incubated for 18 to 20 hrs by CLSI based method", "procedure,_shortened": "as §1"}, "[5]": {"experiment": "Inhibition of N-terminal 6x-His/Sumo-tagged NDM-1 (29 to 270 residues) (unknown origin) expressed in Escherichia coli BL21 (DE3) assessed as reduction in nitrocefin hydrolysis by spectrophotometry", "set-up": "species or system Bacteria", "procedure,_shortened": "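Metallo-enzyme assay in 50 mM HEPES pH 7.2 with 50 µM zinc sulfate, 0.01% Triton X-100 and 20 µg/mL BSA, 37 °C. NDM-1 was construct 1 with the His/SUMO tag cleaved, at 2 nM; VIM-2 had its His tag TEV-cleaved, at 0.5 nM.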"}, "[6]": {"experiment": "Inhibition of N-terminal 6x-His-tagged Klebsiella pneumoniae KPC2 (25 to 293 residues) assessed as reduction in nitrocefin hydrolysis by spectrophotometry", "procedure,_shortened": "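Purified recombinant KPC-2 at 1 nM in 100 mM Tris-HCl pH 7.0 with 0.01% Triton X-100, 37 °C, reaction started by enzyme. IC50 from sigmoidal fit; Ki by Cheng-Prusoff using the nitrocefin Km. Run in duplicate, or once or in triplicate for some compounds.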"}, "[7]": {"experiment": "Permeability in MDCK-MDR1 cells assessed as drug recovery", "type": "ADME, cell-based, Canis lupus familiaris", "conditions": "dog; call rule not given here"}, "[8]": {"molecular_target": "Beta-lactamase VIM-2 (Pseudomonas aeruginosa) (UniProt Q9K2N0)", "experiment": "Inhibition of VIM-2 in Pseudomonas aeruginosa 4882 assessed as potentiation of imipenem-induced antimicrobial activity by measuring imipenem MIC incubated for 18 to 20 hrs by CLSI based method (reference value: 32 ug/ml)"}, "[9]": {"experiment": "Apparent permeability from apical to basolateral side in MDCK-MDR1 cells", "type": "ADME, cell-based, Canis lupus familiaris", "conditions": "dog"}, "[10]": {"experiment": "Cytotoxicity in HEK293T cells assessed as cell recovery rate at 100 ug/ml incubated for 48 hrs by MTT assay relative to control", "type": "cell-based, HEK-293T", "conditions": "human, read-out: Activity", "procedure,_shortened": "(§2)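 HEK293T cells grown in DMEM with 10% FBS and 1% penicillin/streptomycin. Compounds in DMSO were tested at 200–3.125 µg/mL, two-fold dilutions, for 48 h at 37 °C, 5% CO2. Viability by MTT, read at OD 570 nm; percent recovery calculated against solvent-only controls.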"}, "[11]": {"molecular_target": "Beta-lactamase VIM-2 (Pseudomonas aeruginosa) (UniProt Q9K2N0)", "experiment": "Inhibition of VIM-2 in efflux positive Pseudomonas aeruginosa 4402 assessed as potentiation of ceftazidime-induced antimicrobial activity by measuring ceftazidime MIC incubated for 18 to 20 hrs by CLSI based method (reference value: 32 ug/ml)", "procedure,_shortened": "(§3)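 CLSI broth microdilution in MHBII. Standardized inoculum was a 0.5 McFarland suspension diluted to about 5×10^5 CFU per well. Ceftazidime was tested over 64–0.006 µg/mL, with avibactam fixed at 4 µg/mL as the positive control.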"}, "Pseudomonas aeruginosa [12]": {"system": "Pseudomonas aeruginosa", "experiment": "Inhibition of KPC2 in Pseudomonas aeruginosa 4135 assessed as potentiation of ceftazidime-induced antimicrobial activity by measuring ceftazidime MIC incubated for 18 to 20 hrs by CLSI based method (reference value: […] ug/ml)"}, "Pseudomonas aeruginosa [13]": {"system": "Pseudomonas aeruginosa", "experiment": "Antimicrobial activity against efflux positive Pseudomonas aeruginosa 4177 expressing NDM1 assessed as inhibition of microbial growth incubated for 18 to 20 hrs in presence of imipenem by CLSI based method", "type": "functional"}, "Pseudomonas aeruginosa [14]": {"system": "Pseudomonas aeruginosa", "experiment": "Antimicrobial activity against Pseudomonas aeruginosa 4135 expressing KPC2 assessed as inhibition of microbial growth incubated for 18 to 20 hrs in presence of imipenem by CLSI based method", "type": "functional"}, "Pseudomonas aeruginosa [15]": {"system": "Pseudomonas aeruginosa", "experiment": "Antimicrobial activity against efflux positive Pseudomonas aeruginosa 4402 expressing VIM2 assessed as inhibition of microbial growth incubated for 18 to 20 hrs in presence of imipenem by CLSI based method", "type": "functional"}, "Klebsiella pneumoniae [16]": {"system": "Klebsiella pneumoniae", "experiment": "Antimicrobial activity against Klebsiella pneumoniae C2 expressing KPC2 assessed as inhibition of microbial growth incubated for 18 to 20 hrs in presence of imipenem by CLSI based method", "type": "functional"}, "Pseudomonas aeruginosa [17]": {"system": "Pseudomonas aeruginosa", "experiment": "Antimicrobial activity against Pseudomonas aeruginosa 4129 expressing NDM1 assessed as inhibition of microbial growth incubated for 18 to 20 hrs in presence of imipenem by CLSI based method", "type": "functional"}, "[18]": {"experiment": "Half life in mouse liver microsomes", "type": "ADME, Microsome"}, "[19]": {"experiment": "Apparent permeability from basolateral to apical side in MDCK-MDR1 cells", "type": "ADME, cell-based, Canis lupus familiaris", "conditions": "dog"}, "[20]": {"experiment": "Kinetic solubility in pH 7.4 PBS", "type": "physicochemical", "conditions": "buffer"}, "[21]": {"experiment": "Intrinsic clearance in mouse liver microsomes", "type": "ADME, Microsome"}, "Pseudomonas aeruginosa [22]": {"system": "Pseudomonas aeruginosa", "experiment": "Antimicrobial activity against Pseudomonas aeruginosa 4882 expressing VIM2 assessed as inhibition of microbial growth incubated for 18 to 20 hrs in presence of imipenem by CLSI based method", "type": "functional"}, "Pseudomonas aeruginosa [23]": {"system": "Pseudomonas aeruginosa", "experiment": "Inhibition of NDM1 in efflux positive Pseudomonas aeruginosa 4177 assessed as potentiation of ceftazidime-induced antimicrobial activity by measuring ceftazidime MIC incubated for 18 to 20 hrs by CLSI based method (reference value: 128 ug/ml)", "procedure,_shortened": "as §3"}, "[24]": {"experiment": "Cytotoxicity in HEK293T cells assessed as cell recovery rate at 200 ug/ml incubated for 48 hrs by MTT assay relative to control", "type": "cell-based, HEK-293T", "conditions": "human, read-out: Activity", "procedure,_shortened": "as §2"}, "Klebsiella pneumoniae [25]": {"system": "Klebsiella pneumoniae", "experiment": "Inhibition of KPC2 in Klebsiella pneumoniae C2 assessed as potentiation of imipenem-induced antimicrobial activity by measuring imipenem MIC incubated for 18 to 20 hrs by CLSI based method (reference value: 512 ug/ml)"}, "Pseudomonas aeruginosa [26]": {"system": "Pseudomonas aeruginosa", "experiment": "Inhibition of NDM1 in Pseudomonas aeruginosa 4129 assessed as potentiation of ceftazidime-induced antimicrobial activity by measuring ceftazidime MIC incubated for 18 to 20 hrs by CLSI based method (reference value: 128 ug/ml)", "procedure,_shortened": "as §3"}}}
{"smiles": "O=P(O)(O)Cc1cccc2cccnc12", "values": [{"measurement": "Ki", "setting": "[1]", "value": 22.3, "unit": "µM"}]}
{"smiles": "NC(=O)[C@@H]1CC[C@@H]2CN1C(=O)N2OS(=O)(=O)O", "values": [{"measurement": "MIC", "setting": "Enterobacter cloacae", "value": 4, "unit": "µg/mL"}, {"measurement": "MIC", "setting": "[2]", "value": 4, "unit": "µg/mL"}, {"measurement": "MIC", "setting": "Escherichia coli", "value": 4, "unit": "µg/mL"}, {"measurement": "MIC", "setting": "Klebsiella pneumoniae [3]", "value": 4, "unit": "µg/mL"}, {"measurement": "MIC", "setting": "[4]", "value": 4, "unit": "µg/mL"}]}
{"smiles": "Cn1c(=O)cc(CP(=O)(O)O)c2ccccc21", "values": [{"measurement": "Ki", "setting": "[5]; read-out: Ki", "value": 81, "unit": "µM"}, {"measurement": "Ki", "setting": "[1]", "value": 7.5, "unit": "µM"}]}
{"smiles": "O=P(O)(O)Cc1ccnc2ccccc12", "values": [{"measurement": "Ki", "setting": "[5]", "value": "Not Active"}, {"measurement": "Ki", "setting": "[1]", "value": 30.3, "unit": "µM"}, {"measurement": "Ki", "setting": "[6]", "value": 326, "unit": "µM"}]}
{"smiles": "Cc1cc2oc(=O)cc(CP(=O)(O)O)c2cc1C", "values": [{"measurement": "Ki", "setting": "[5]; read-out: Ki", "value": 44.3, "unit": "µM"}, {"measurement": "Ki", "setting": "[1]", "value": 2.1, "unit": "µM"}]}
{"smiles": "C[C@H]1O[C@@H](O[C@H]2[C@@H](O)C[C@H](O[C@H]3[C@@H](O)C[C@H](O[C@H]4CC[C@@]5(C)[C@H](CC[C@@H]6[C@@H]5C[C@@H](O)[C@]5(C)[C@@H](C7=CC(=O)OC7)CC[C@]65O)C4)O[C@@H]3C)O[C@@H]2C)C[C@H](O)[C@@H]1O", "note": "[DIGOXIN]", "values": [{"measurement": "Drug recovery", "setting": "[7]", "value": 105, "unit": "%"}]}
{"smiles": "COc1cc(C)cc2oc(=O)cc(CP(=O)(O)O)c12", "values": [{"measurement": "Ki", "setting": "[6]", "value": 11.9, "unit": "µM"}]}
{"smiles": "O=c1cc(CP(=O)(O)O)c2c(Br)cc(Br)cc2[nH]1", "values": [{"measurement": "MIC", "setting": "[8]", "value": 2, "unit": "µg/mL"}, {"measurement": "Papp", "setting": "[9]", "value": "< 0.7", "unit": "×10⁻⁶ cm/s"}, {"measurement": "viability at 48 h, 100 ug/ml", "setting": "[10]", "value": 88, "unit": "%"}, {"measurement": "MIC", "setting": "[11]", "value": 4, "unit": "µg/mL"}, {"measurement": "MIC", "setting": "Pseudomonas aeruginosa [12]", "value": 2, "unit": "µg/mL"}, {"measurement": "MIC", "setting": "Pseudomonas aeruginosa [13]", "value": 128, "unit": "µg/mL"}, {"measurement": "Ki", "setting": "[5]; read-out: Ki", "value": 31.4, "unit": "µM"}, {"measurement": "MIC", "setting": "Pseudomonas aeruginosa [14]", "value": 128, "unit": "µg/mL"}, {"measurement": "MIC", "setting": "Pseudomonas aeruginosa [15]", "value": 128, "unit": "µg/mL"}, {"measurement": "MIC", "setting": "Klebsiella pneumoniae [16]", "value": "16 to 128", "unit": "µg/mL"}, {"measurement": "Ki", "setting": "[1]", "value": 0.316, "unit": "µM"}, {"measurement": "Ki", "setting": "[6]", "value": 0.02, "unit": "µM"}, {"measurement": "MIC", "setting": "Pseudomonas aeruginosa [17]", "value": 128, "unit": "µg/mL"}, {"measurement": "t1/2", "setting": "[18]", "value": "> 2", "unit": "h"}, {"measurement": "Papp", "setting": "[19]", "value": "< 0.2", "unit": "×10⁻⁶ cm/s"}, {"measurement": "Kinetic_solubility", "setting": "[20]", "value": 241, "unit": "µM"}, {"measurement": "Drug recovery", "setting": "[7]", "value": 91, "unit": "%"}, {"measurement": "CLH", "setting": "[21]", "value": "< 11.6", "unit": "µL/min/mg"}, {"measurement": "MIC", "setting": "Pseudomonas aeruginosa [22]", "value": 128, "unit": "µg/mL"}, {"measurement": "MIC", "setting": "Pseudomonas aeruginosa [23]", "value": 32, "unit": "µg/mL"}, {"measurement": "viability at 48 h, 200 ug/ml", "setting": "[24]", "value": 70, "unit": "%"}, {"measurement": "MIC", "setting": "Klebsiella pneumoniae [25]", "value": "4 to 16", "unit": "µg/mL"}, {"measurement": "MIC", "setting": "Pseudomonas aeruginosa [26]", "value": 8, "unit": "µg/mL"}]}
